Reference: ChEMBL document CHEMBL1145333, “Low molecular weight activated protein C inhibitors as a potential treatment for hemophilic disorders” (J Med Chem, 2006)

Tests used:
[1] = target: Prothrombin (Homo sapiens, UniProt P00734); test: Inhibition of human thrombin activity
How it was run: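 Thrombin counterscreen using its natural substrate, fibrinogen. Result expressed as an IC50.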

[2] = target: Vitamin K-dependent protein C (Homo sapiens, UniProt P04070); test: Inhibition of human aPC
[3] = organism: Homo sapiens; test: Increase in thrombin generation in human moderate hemophilia A pooled poor platelet plasma by thrombogram assay at 20 uM; format: functional; settings: in the assay text read “20 nM” for “20 uM”
How it was run: (§1)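 Calibrated automated thrombogram in human moderate hemophilia A platelet-poor plasma (FVIII < 5%). Thrombin generation triggered via the intrinsic coagulation pathway. Inhibitor incubated in the plasma at 10 and 20 nM alongside a 0 nM control. Read-out is the thrombin generation curve and its peak thrombin level (nM).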

[4] = organism: Homo sapiens; test: Increase in thrombin generation in human severe hemophilia A pooled poor platelet plasma at 20 nM relative to control by thrombogram assay
[5] = organism: Homo sapiens; test: Increase in thrombin generation in human moderate hemophilia A platelet poor plasma by thrombogram assay at 10 uM; format: functional; settings: in the assay text read “10 nM” for “10 uM”; how it was run: as §1

Sequence of Vitamin K-dependent protein C (P04070 43-197 limits assumed): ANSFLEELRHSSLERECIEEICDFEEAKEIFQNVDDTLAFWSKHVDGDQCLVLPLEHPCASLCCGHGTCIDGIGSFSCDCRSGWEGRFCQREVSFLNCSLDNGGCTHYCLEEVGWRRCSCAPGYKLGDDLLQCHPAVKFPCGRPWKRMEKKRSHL
Sequence of Vitamin K-dependent protein C (P04070 212-461 limits assumed): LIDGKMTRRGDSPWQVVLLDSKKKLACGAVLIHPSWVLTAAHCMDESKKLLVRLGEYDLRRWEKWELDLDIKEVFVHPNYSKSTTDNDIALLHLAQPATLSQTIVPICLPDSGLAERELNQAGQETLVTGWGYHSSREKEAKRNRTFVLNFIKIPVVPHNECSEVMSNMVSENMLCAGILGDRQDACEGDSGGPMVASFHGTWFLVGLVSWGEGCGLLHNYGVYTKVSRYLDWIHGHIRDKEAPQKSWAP

| Compound | IC50 [1] [µM] | IC50 [2] [µM] | Activity [3] [nM] | Activity [4] [nM] | Activity [5] [nM] |
| --- | --- | --- | --- | --- | --- |
| CC(C)[C@@H](NCC(=O)O)C(=O)N[C@H](C(=O)NCc1ccc(C(=N)N)cc1)C(c1ccccc1)c1ccccc1 | – | > 33 | – | – | – |
| CC(C)(C)[C@@H](NCC(=O)O)C(=O)NC1(C(=O)NCc2ccc(C(=N)N)cc2)Cc2ccccc2C1 | 300 | 3.83 | – | – | – |
| CC(C)[C@@H](NCC(=O)O)C(=O)NC1(C(=O)NCc2ccc(C(=N)N)cc2)Cc2cc3ccccc3cc2C1 | > 300 | 9.28 | – | – | – |
| N=C(N)c1ccc(CNC(=O)C2(NC(=O)[C@@H](NCC(=O)O)C3CCCCC3)Cc3ccccc3C2)cc1 | > 33 | > 33 | – | – | – |
| CC(C)[C@@H](NCC(=O)O)C(=O)NC1(C(=O)NCc2ccc(C(=N)N)cc2)Cc2cccc3cccc(c23)C1 | > 300 | 0.43 | – | – | – |
| CC(C)(NCC(=O)O)C(=O)NC1(C(=O)NCc2ccc(C(=N)N)cc2)Cc2ccccc2C1 | > 300 | 44 | – | – | – |
| CC(C)C[C@@H](NCC(=O)O)C(=O)NC1(C(=O)NCc2ccc(C(=N)N)cc2)Cc2ccccc2C1 | > 33 | 0.75 | – | – | – |
| CC(C)[C@@H](NCC(=O)O)C(=O)NC1(C(=O)NCc2ccc(C(=N)N)cc2)Cc2ccccc2-c2ccccc2C1 | > 300 | 12.7 | – | – | – |
| COc1cc2c(cc1OC)CC(NC(=O)[C@H](NCC(=O)O)C(C)C)(C(=O)NCc1ccc(C(=N)N)cc1)C2 | > 33 | 10.9 | – | – | – |
| CC(C)[C@@H](NCC(=O)O)C(=O)N[C@H](C(=O)NCc1ccc(C(=N)N)cc1)C1Cc2ccccc2C1 | > 33 | 0.35 | – | – | – |
| CC(C)[C@@H](NCC(=O)O)C(=O)NC1(C(=O)NCc2ccc(C(=N)N)cc2)Cc2ccccc2C1 | > 300 | 0.8 | – | – | – |
| CC(C)[C@@H](NCC(=O)O)C(=O)NC1(C(=O)NCc2ccc(C(=N)N)cc2)Cc2cccnc2C1 (single isomer, unassigned; diastereomer 1) | 300 | 1.07 | – | – | – |
| CC(C)[C@@H](NCC(=O)O)C(=O)NC1(C(=O)NCc2ccc(C(=N)N)cc2)Cc2cccnc2C1 (single isomer, unassigned; diastereomer 2) | 300 | 1.14 | – | – | – |

Further lines, with some results ahead:

| IC50 [1] [µM] | IC50 [2] [µM] | Compound | Activity [3] [nM] | Activity [4] [nM] | Activity [5] [nM] |
| --- | --- | --- | --- | --- | --- |
| 1.25 | 0.1 | N=C(N)c1ccc(CNC(=O)C2(NC(=O)[C@@H](CC3CCCCC3)NCC(=O)O)Cc3ccccc3C2)cc1 | – | – | – |
| 13.3 | 0.71 | CC(C)[C@@H](NCC(=O)O)C(=O)N[C@@H](Cc1ccccc1)C(=O)NCc1ccc(C(=N)N)cc1 | – | – | – |
| 300 | 2.04 | CC[C@@H](NCC(=O)O)C(=O)NC1(C(=O)NCc2ccc(C(=N)N)cc2)Cc2ccccc2C1 | – | – | – |
| 10 | 11.3 | N=C(N)c1ccc(CNC(=O)C2(NC(=O)[C@@H](Cc3ccccc3)NCC(=O)O)Cc3ccccc3C2)cc1 | – | – | – |
| 100 | > 33 | N=C(N)c1ccc(CNC(=O)C2(NC(=O)CNCC(=O)O)Cc3ccccc3C2)cc1 | – | – | – |
| 47 | – | N=C(N)c1ccc(CNC(=O)C2(NC(=O)[C@H](NCC(=O)O)C3CCCCC3)Cc3ccccc3C2)cc1 | 160 | 201 | 160 |
| 85 | 1.12 | CCC(C)[C@@H](NCC(=O)O)C(=O)NC1(C(=O)NCc2ccc(C(=N)N)cc2)Cc2ccccc2C1 (some centres undefined) | – | – | – |
| 0.77 | 0.25 | CC(C)[C@@H](NCC(=O)O)C(=O)NC1(C(=O)NCc2ccc(C(=N)N)cc2)Cc2ccc3ccccc3c2C1 (some centres undefined) | – | – | – |
| 4.4 | 53 | N=C(N)c1ccc(CNC(=O)C2(NC(=O)C3(NCC(=O)O)CCCC3)Cc3ccccc3C2)cc1 | – | – | – |
| 33 | 9.08 | C[C@@H](NCC(=O)O)C(=O)NC1(C(=O)NCc2ccc(C(=N)N)cc2)Cc2ccccc2C1 | – | – | – |
| 100 | 1.7 | CC(C)[C@@H](NCC(=O)O)C(=O)NC1(C(=O)NCc2ccc(C(=N)N)cc2)Cc2ccncc2C1 (some centres undefined) | – | – | – |
